Columns and labels:
[1] = system: MCF7; assay: In vitro inhibitory activity against mammary carcinoma MCF-7 cell lines; format: functional, cell-based; conditions: Homo sapiens
In short: (§1)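 Cells kept in RPMI 1640 with 10% FBS, penicillin and streptomycin, under 5% CO2, and subcultured twice weekly in log phase. They were seeded at 2.5-3 × 10² per well and left 4 h to adhere. Drug from 10 mM DMSO stocks was given at 1 pM–100 µM final (DMSO ≤0.25%), n = 8, for 7 days. MTT was added for 4 h, formazan dissolved in DMSO/glycine buffer, and absorbance read at 550 nm as viable cell number.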

[2] = system: MDA-MB-468; assay: In vitro inhibitory activity against mammary carcinoma MDA 468 cell lines; format: functional, cell-based; conditions: Homo sapiens
In short: (§2)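 MDA 468 cells kept in RPMI 1640 with 10% FBS and antibiotics under 5% CO2. They were seeded at 2.5-3 × 10² per well and left 4 h to attach. Drug from 10 mM DMSO stocks was diluted to 1 pM–100 µM final (DMSO ≤0.25%), n = 8, and incubated 10 days. MTT was added for 4 h, formazan solubilized in DMSO/glycine buffer, and A550 read as a measure of viable cells.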

[3] = system: HT-29; assay: In vitro cytotoxicity against HT-29 human colon cancer cell line; format: functional, cell-based
[4] = system: WiDr; assay: In vitro cytotoxicity against WiDr human colon cancer cell line; format: functional, cell-based
[5] = system: MDA-MB-231; assay: In vitro cytotoxicity against MDA 231 human breast cancer cell line with EGFR positive erbB3 positive; format: functional, cell-based; in short: as §1
[6] = system: PC-3; assay: In vitro cytotoxicity against PC-3 human prostate cancer cell line; format: functional, cell-based; in short: as §1
[7] = system: MCF7; assay: In vitro cytotoxicity against MCF-7/Adr human breast cancer cell line; format: functional, cell-based; in short: as §1
[8] = system: SK-BR-3; assay: In vitro cytotoxicity against SKBR 3 human breast cancer cell line with ER negative; format: functional, cell-based; in short: as §1
[9] = system: A2780; assay: In vitro cytotoxicity against A2780 human ovarian cancer cell line; format: functional, cell-based
[10] = system: ZR-75-1; assay: In vitro cytotoxicity against ZR 75 human breast cancer cell line with ER positive; format: functional, cell-based; in short: as §1
[11] = system: A204; assay: In vitro cytotoxicity against A204 human rhabdomyosarcoma cancer cell line; format: functional, cell-based
[12] = system: T47D; assay: In vitro cytotoxicity against T47D human breast cancer cell line with ER negative; format: functional, cell-based; in short: as §1
[13] = system: IGR-37 cell line; assay: In vitro cytotoxicity against […] human melanoma cancer cell line; format: functional, cell-based
[14] = system: MDA-MB-468; assay: In vitro cytotoxicity against MDA 468 human breast cancer cell line with ER negative EGFR positive; format: functional, cell-based; in short: as §2
[15] = system: DU-145; assay: In vitro cytotoxicity against DU-145 human prostate cancer cell line; format: functional, cell-based; in short: as §1
[16] = system: T-24; assay: In vitro cytotoxicity against T24 human bladder cancer cell line
[17] = system: MCF7; assay: In vitro cytotoxicity against MCF-7 human breast cancer cell line with ER positive; format: functional, cell-based; in short: as §1

Structure (SMILES) | IC50 [1] [µM] | IC50 [2] [µM] | other results
c1ccc2sc(-c3ccc(N4CCCC4)cc3)nc2c1 | < 1 | – | –
Nc1ccc(-c2nc3ccccc3s2)cc1O | > 0.0001 | > 10 | –
COc1cccc2sc(-c3ccc(N)cc3Cl)nc12 | > 10 | > 10 | –
COc1cc(OC)c2sc(-c3ccc(N)cc3)nc2c1 | > 10 | > 10 | –
c1ccc2sc(-c3ccc(N4CCOCC4)cc3)nc2c1 | > 10 | > 10 | –
Nc1ccc(-c2nc3ccccc3[nH]2)cc1 | > 1 | > 10 | –
c1ccc2sc(-c3ccncc3)nc2c1 | > 10 | > 10 | –
Nc1ccc(-c2nc3cc(OCc4ccccc4)ccc3s2)c(Cl)c1 | > 10 | > 10 | –
COc1cc2nc(-c3ccc(N)cc3)sc2cc1OC | > 10 | > 10 | –
N#Cc1cc(-c2nc3ccccc3s2)ccc1N | < 0.01 | – | –
Nc1ccc(-c2nc3ccccc3s2)cn1 | > 10 | > 10 | –
c1ccc2sc(-c3ccc(N4CCCCC4)cc3)nc2c1 | > 10 | > 10 | –
Nc1ccc(-c2nc3ccc(O)cc3s2)cc1 | > 1 | > 10 | –
COc1cc(OC)c2nc(-c3ccc(N)cc3)sc2c1 | > 10 | – | –
Nc1ncc(-c2nc3ccccc3s2)cc1Br | < 0.01 | < 0.01 | –
Nc1ccc(-c2nc3cc(O)cc(O)c3s2)cc1 | > 10 | – | –

Second part, led by results:

IC50 [1] [µM] | IC50 [2] [µM] | Structure (SMILES) | other results
< 0.01 | > 1 | Nc1ccc(-c2nc3ccccc3o2)cc1 | –
< 0.0001 | < 0.0001 | CCc1cc(-c2nc3ccccc3s2)ccc1N | –
< 0.01 | > 0.001 | Cc1cc(-c2nc3ccccc3s2)cc(Cl)c1N | –
< 0.0001 | > 10 | COc1ccc2nc(-c3ccc(N)cc3)sc2c1 | –
< 0.0001 | < 0.1 | Nc1ccc(-c2nc3ccccc3s2)cc1Cl | –
< 0.0001 | < 0.001 | Nc1ccc(-c2nc3ccccc3s2)cc1 | IC50 [3]: > 30 µM; IC50 [4]: > 30 µM; IC50 [5]: 0.017 µM; IC50 [6]: > 30 µM; IC50 [7]: > 10 µM; IC50 [8]: 0.0081 µM; IC50 [9]: > 30 µM; IC50 [10]: 0.028 µM; IC50 [11]: > 30 µM; IC50 [12]: > 10 µM; IC50 [13]: > 30 µM; IC50 [14]: 0.0016 µM; IC50 [15]: > 30 µM; IC50 [16]: > 30 µM; IC50 [17]: 0.0008 µM
< 0.0001 | < 0.0001 | COc1ccc2nc(-c3ccc(N)c(I)c3)sc2c1 | –
